Data taken from ChEMBL document CHEMBL4346672, “Antimicrobial and KPC/AmpC inhibitory activity of functionalized benzosiloxaboroles” (Eur J Med Chem, 2019).
In brackets after ≈: the same amount, converted by molar mass. Activity calls are given as the source filed them. The calls are words filed in the database; no cut-off is given here.

What was measured:
Pichia kudriavzevii [1] = test: Antifungal activity against Candida krusei ATCC 6258 assessed as decrease in fungal cell growth incubated for 24 hrs by E-test; format: functional; conditions: ATCC 6258, 24 h
Summary of the method: (§1)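 Yeasts were first subcultured on Sabouraud dextrose agar at 30 °C for 24–48 h. […] The MIC was recorded per Etest recommendations, which covers cases where macro-colonies persist inside the ellipse.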

Candida parapsilosis [2] = test: Antifungal activity against Candida parapsilosis ATCC 22019 assessed as decrease in fungal cell growth incubated for 24 hrs by E-test; format: functional; conditions: Lodderomyces parapsilosis, ATCC 22019, 24 h; summary of the method: as §1
Saccharomyces cerevisiae [3] = test: Antifungal activity against Saccharomyces cerevisiae ATCC 9763 assessed as decrease in fungal cell growth incubated for 24 hrs by E-test; format: functional; conditions: ATCC 9763, 24 h
Summary of the method: (§2)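 Yeast strains were stored at -80 °C and subcultured twice on Sabouraud dextrose agar for 24–48 h at 30 °C before testing.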

Candida albicans [4] = test: Antifungal activity against Candida albicans ATCC 90028 assessed as decrease in fungal cell growth incubated for 24 hrs by E-test; format: functional; conditions: ATCC 90028, 24 h; summary of the method: as §2
Pichia kudriavzevii [5] = test: Antifungal activity against Candida krusei ATCC 6258 assessed as diameter of zone inhibition at 0.025 mg incubated for 24 hrs by disc diffusion method; format: functional; conditions: ATCC 6258, 24 h, read-out: DIZ
Summary of the method: (§3)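 Disc diffusion on Mueller-Hinton II agar with 2% glucose and 0.5 mg/L methylene blue. Compounds were dissolved in DMSO. Yeasts were subcultured on Sabouraud dextrose agar for 24–48 h at 30 °C before testing. Plates were incubated at 35 °C for 24 h.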

[6] = system: Meyerozyma guilliermondii; test: Antifungal activity against Candida guilliermondii IBA 155 assessed as decrease in fungal cell growth incubated for 24 hrs by E-test; format: functional; conditions: IBA 155, 24 h; summary of the method: as §1
Candida tropicalis [7] = test: Antifungal activity against Candida tropicalis IBA 171 assessed as diameter of zone inhibition at 0.025 mg incubated for 24 hrs by disc diffusion method; format: functional; conditions: IBA 171, 24 h, read-out: DIZ; summary of the method: as §3
[8] = system: Meyerozyma guilliermondii; test: Antifungal activity against Candida guilliermondii IBA 155 assessed as diameter of zone inhibition at 0.025 mg incubated for 24 hrs by disc diffusion method; format: functional; conditions: IBA 155, 24 h, read-out: DIZ; summary of the method: as §3
Saccharomyces cerevisiae [9] = test: Antifungal activity against Saccharomyces cerevisiae ATCC 9763 diameter of zone inhibition at 0.025 mg incubated for 24 hrs by disc diffusion method; format: functional; conditions: ATCC 9763, 24 h, read-out: DIZ; summary of the method: as §3
Candida albicans [10] = test: Antifungal activity against Candida albicans ATCC 90028 assessed as diameter of zone inhibition at 0.025 mg incubated for 24 hrs by disc diffusion method; format: functional; conditions: ATCC 90028, 24 h, read-out: DIZ; summary of the method: as §3
Candida parapsilosis [11] = test: Antifungal activity against Candida parapsilosis ATCC 22019 assessed as diameter of zone inhibition at 0.025 mg incubated for 24 hrs by disc diffusion method; format: functional; conditions: Lodderomyces parapsilosis, ATCC 22019, 24 h; read-out: DIZ; summary of the method: as §3
Candida tropicalis [12] = test: Antifungal activity against Candida tropicalis IBA 171 assessed as decrease in fungal cell growth incubated for 24 hrs by E-test; format: functional; conditions: IBA 171, 24 h; summary of the method: as §1
[13] = system: Staphylococcus epidermidis; test: Antibacterial activity against Staphylococcus epidermidis ATCC 12228 assessed as diameter of zone inhibition measured after 18 hrs by CLSI disc diffusion method; format: functional
Summary of the method: (§4)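 Disc diffusion on Mueller-Hinton II agar. Compounds dissolved in DMSO. Strains stored at -80 °C and subcultured twice on tryptic soy agar before testing. Inhibition zones read after 35 °C, 18 h.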

Acinetobacter baumannii = test: Antibacterial activity against Acinetobacter baumannii ATCC 19606 assessed as diameter of zone inhibition measured after 18 hrs by CLSI disc diffusion method; format: functional; summary of the method: as §4
Burkholderia cepacia = test: Antibacterial activity against Burkholderia cepacia ATCC 25416 assessed as diameter of zone inhibition measured after 18 hrs by CLSI disc diffusion method; format: functional; summary of the method: as §4
[14] = Dissociation constant, pKa2 of compound in 0.1 M NaOH by potentiometric analysis; format: physicochemical
Enterococcus faecium = test: Antibacterial activity against Enterococcus faecium ATCC 6057 assessed as diameter of zone inhibition measured after 18 hrs by CLSI disc diffusion method; format: functional; summary of the method: as §4
Enterobacter cloacae = test: Antibacterial activity against Enterobacter cloacae DSM 6234 assessed as diameter of zone inhibition measured after 18 hrs by CLSI disc diffusion method; format: functional; summary of the method: as §4
[15] = system: Meyerozyma guilliermondii; test: Antifungal activity against Candida guilliermondii IBA 155 assessed as diameter of zone inhibition incubated for 24 hrs by CLSI disc diffusion method; format: functional
Summary of the method: (§5)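 Yeast disc diffusion on Mueller-Hinton agar supplemented with 2% glucose and 0.5 mg/L methylene blue. Compounds in DMSO. Yeasts subcultured on Sabouraud dextrose agar before testing. Zones read after 35 °C, 24 h.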

[16] = Dissociation constant, pKa1 of compound in 0.1 M NaOH by potentiometric analysis; format: physicochemical
Staphylococcus aureus = test: Antibacterial activity against Staphylococcus aureus ATCC 6538P assessed as diameter of zone inhibition measured after 18 hrs by CLSI disc diffusion method; format: functional; summary of the method: as §4
Candida tropicalis [17] = test: Antifungal activity against Candida tropicalis IBA 171 assessed as diameter of zone inhibition incubated for 24 hrs by CLSI disc diffusion method; format: functional; summary of the method: as §5
Serratia marcescens = conditions: ATCC 13880
Pseudomonas aeruginosa = test: Antibacterial activity against Pseudomonas aeruginosa ATCC 27853 assessed as diameter of zone inhibition measured after 18 hrs by CLSI disc diffusion method; format: functional, organism-based; summary of the method: as §4
Enterococcus faecalis = test: Antibacterial activity against Enterococcus faecalis ATCC 29212 assessed as diameter of zone inhibition measured after 18 hrs by CLSI disc diffusion method; format: functional; summary of the method: as §4
Saccharomyces cerevisiae [18] = test: Antifungal activity against Saccharomyces cerevisiae ATCC 9763 diameter of zone inhibition incubated for 24 hrs by CLSI disc diffusion method; format: functional
Summary of the method: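 Disc-diffusion run on Mueller-Hinton II agar with 2% glucose and 0.5 mg/L methylene blue, using compounds in DMSO. Yeast was precultured on Sabouraud dextrose agar (24–48 h, 30 °C). Zones read after 24 h at 35 °C.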

Bacillus subtilis = test: Antibacterial activity against Bacillus subtilis ATCC 6633 assessed as diameter of zone inhibition measured after 18 hrs by CLSI disc diffusion method; format: functional; summary of the method: as §4
Pichia kudriavzevii [19] = test: Antifungal activity against Candida krusei ATCC 6258 assessed as diameter of zone inhibition incubated for 24 hrs by CLSI disc diffusion method; format: functional; summary of the method: as §5
Candida albicans [20] = test: Antifungal activity against Candida albicans ATCC 90028 assessed as diameter of zone inhibition incubated for 24 hrs by CLSI disc diffusion method; format: functional; summary of the method: as §5
Proteus mirabilis = test: Antibacterial activity against Proteus mirabilis ATCC 12453 assessed as diameter of zone inhibition measured after 18 hrs by CLSI disc diffusion method; format: functional; summary of the method: as §4
[21] = system: Stenotrophomonas maltophilia; test: Antibacterial activity against Stenotrophomonas maltophilia ATCC 13637 assessed as diameter of zone inhibition measured after 18 hrs by CLSI disc diffusion method; format: functional; summary of the method: as §4
[22] = system: Bordetella bronchiseptica; test: Antibacterial activity against Bordetella bronchiseptica ATCC 4617 assessed as diameter of zone inhibition measured after 18 hrs by CLSI disc diffusion method; format: functional; summary of the method: as §4
Candida parapsilosis [23] = test: Antifungal activity against Candida parapsilosis ATCC 22019 assessed as diameter of zone inhibition incubated for 24 hrs by CLSI disc diffusion method; format: functional; summary of the method: as §5
Escherichia coli = test: Antibacterial activity against Escherichia coli ATCC 25922 assessed as diameter of zone inhibition measured after 18 hrs by CLSI disc diffusion method; format: functional; summary of the method: as §4
Klebsiella pneumoniae = conditions: ATCC 13883

SMILES: OC(Cn1cncn1)(Cn1cncn1)c1ccc(F)cc1F [FLUCONAZOLE]
- MIC (Pichia kudriavzevii [1]): 64 µg/mL (≈ 209 µM)
- MIC (Candida parapsilosis [2]): 2 µg/mL (≈ 6.53 µM)
- MIC (Saccharomyces cerevisiae [3]): 16 µg/mL (≈ 52.2 µM)
- MIC (Candida albicans [4]): 1 µg/mL (≈ 3.27 µM)
- zone of inhibition at 25 µg/disc (Pichia kudriavzevii [5]): 16 mm
- MIC [6]: 0.75 µg/mL (≈ 2.45 µM)
- zone of inhibition at 25 µg/disc (Candida tropicalis [7]): 39 mm
- zone of inhibition at 25 µg/disc [8]: 40 mm
- zone of inhibition at 25 µg/disc (Saccharomyces cerevisiae [9]): 12 mm
- zone of inhibition at 25 µg/disc (Candida albicans [10]): 43 mm
- zone of inhibition at 25 µg/disc (Candida parapsilosis [11]): 32 mm
- MIC (Candida tropicalis [12]): 0.38 µg/mL (≈ 1.24 µM)

SMILES: C[Si]1(C)OB(O)c2cc3c(c(F)c21)[Si](C)(C)OB3O
- diameter of the inhibition zone (DIZ) [13]: 34 mm
- diameter of the inhibition zone (DIZ) (Acinetobacter baumannii): inactive
- diameter of the inhibition zone (DIZ) (Burkholderia cepacia): inactive
- pKa [14]: 8.6
- diameter of the inhibition zone (DIZ) (Enterococcus faecium): 16 mm
- diameter of the inhibition zone (DIZ) (Enterobacter cloacae): inactive
- diameter of the inhibition zone (DIZ) [15]: inactive
- pKa [16]: 5.9
- diameter of the inhibition zone (DIZ) (Staphylococcus aureus): 22 mm
- diameter of the inhibition zone (DIZ) (Candida tropicalis [17]): inactive
- DIZ (Serratia marcescens): inactive
- diameter of the inhibition zone (DIZ) (Pseudomonas aeruginosa): inactive
- diameter of the inhibition zone (DIZ) (Enterococcus faecalis): 15 mm
- diameter of the inhibition zone (DIZ) (Saccharomyces cerevisiae [18]): inactive
- diameter of the inhibition zone (DIZ) (Bacillus subtilis): 27 mm
- diameter of the inhibition zone (DIZ) (Pichia kudriavzevii [19]): inactive
- diameter of the inhibition zone (DIZ) (Candida albicans [20]): 11 mm
- diameter of the inhibition zone (DIZ) (Proteus mirabilis): inactive
- diameter of the inhibition zone (DIZ) [21]: inactive
- diameter of the inhibition zone (DIZ) [22]: inactive
- diameter of the inhibition zone (DIZ) (Candida parapsilosis [23]): inactive
- diameter of the inhibition zone (DIZ) (Escherichia coli): inactive
- DIZ (Klebsiella pneumoniae): inactive
